Source: ChEMBL document CHEMBL1157032, “Synthesis and antimicrobial activity of novel pyrazolo[3,4-d]pyrimidin derivatives” (2010)
Values after ≈ are worked out from the molar mass of the structure shown. Active and inactive are the calls of the source. No cut-off for these calls is given here.

Experiments:
Assay type in all cases: functional
[1] = test system: Serratia marcescens; test: Antimicrobial activity against Serratia marcescens MTCC 86 after 24 hrs; conditions: MTCC 86, 24 h
How it was run: (§1)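 Agar well diffusion on Mueller Hinton agar seeded with 0.1 mL of a 10⁵ cfu/mL bacterial suspension in 0.85% sterile saline. 6 mm wells received 0.1 mL of each compound dilution in DMSO (1% DMSO; DMSO alone as control). Plates were incubated 24 h at 37 ± 0.5 °C. Read-out was zone of inhibition in mm. MIC was taken as the lowest concentration giving complete growth inhibition.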

[2] = test system: Aspergillus niger; test: Antimicrobial activity against Aspergillus niger MTCC 1781 at MIC after 48 hrs by agar diffusion method
How it was run: (§2)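 Fungal spore suspensions in sterile distilled water were adjusted to 10⁶ cfu/mL, and 0.1 mL was spread on Sabouraud dextrose agar. 6 mm wells were filled with 0.1 mL of compound dilution in DMSO (1% DMSO; DMSO-only control). Plates were incubated 48 h at 28 ± 0.2 °C, and inhibition zones were measured in mm. MIC was the lowest concentration completely inhibiting growth.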

[3] = test system: Klebsiella pneumoniae; test: Antimicrobial activity against Klebsiella pneumoniae NCIM 2957 after 24 hrs; conditions: NCIM 2957, 24 h; how it was run: as §1
[4] = test system: Proteus vulgaris; test: Antimicrobial activity against Proteus vulgaris MTCC 1771 after 24 hrs; conditions: MTCC 1771, 24 h; how it was run: as §1
[5] = test system: Candida albicans; test: Antimicrobial activity against Candida albicans MTCC 227 at MIC after 48 hrs by agar diffusion method; how it was run: as §2
[6] = test system: Bacillus subtilis; test: Antimicrobial activity against Bacillus subtilis MTCC 1789 after 24 hrs; conditions: MTCC 1789, 24 h; how it was run: as §1
[7] = test system: Pseudomonas aeruginosa; test: Antimicrobial activity against Pseudomonas aeruginosa MTCC 2488 after 24 hrs; conditions: MTCC 2488, 24 h; how it was run: as §1
[8] = test system: Aspergillus flavus; test: Antimicrobial activity against Aspergillus flavus MTCC 2501 after 48 hrs; conditions: MTCC 2501, 48 h; how it was run: as §2
[9] = test system: Priestia megaterium; test: Antimicrobial activity against Bacillus megaterium MTCC 1684 at MIC after 24 hrs by agar diffusion method; how it was run: as §1
[10] = test system: Trichoderma viride; test: Antimicrobial activity against Trichoderma viride MTCC 167 at MIC after 48 hrs by agar diffusion method; how it was run: as §2
[11] = test system: Escherichia coli; test: Antimicrobial activity against Escherichia coli MTCC 1650 at MIC after 24 hrs by agar diffusion method; how it was run: as §1
[12] = test system: Aspergillus flavus; test: Antimicrobial activity against Aspergillus flavus MTCC 2501 at MIC after 48 hrs by agar diffusion method; how it was run: as §2
[13] = test system: Priestia megaterium; test: Antimicrobial activity against Bacillus megaterium MTCC 1684 after 24 hrs; conditions: MTCC 1684, 24 h; how it was run: as §1
[14] = test system: Penicillium chrysogenum; test: Antimicrobial activity against Penicillium chrysogenum MTCC 1996 at MIC after 48 hrs by agar diffusion method; how it was run: as §2
[15] = test system: Trichoderma viride; test: Antimicrobial activity against Trichoderma viride MTCC 167 after 48 hrs; conditions: MTCC 167, 48 h; how it was run: as §2
[16] = test system: Candida albicans; test: Antimicrobial activity against Candida albicans MTCC 227 after 48 hrs; conditions: MTCC 227, 48 h; how it was run: as §2
[17] = test system: Serratia marcescens; test: Antimicrobial activity against Serratia marcescens MTCC 86 at MIC after 24 hrs by agar diffusion method; how it was run: as §1
[18] = test system: Penicillium chrysogenum; test: Antimicrobial activity against Penicillium chrysogenum MTCC 1996 after 48 hrs; conditions: MTCC 1996, 48 h; how it was run: as §2
[19] = test system: Klebsiella pneumoniae; test: Antimicrobial activity against Klebsiella pneumoniae NCIM 2957 at MIC after 24 hrs by agar diffusion method; how it was run: as §1
[20] = test system: Aspergillus niger; test: Antimicrobial activity against Aspergillus niger MTCC 1781 after 48 hrs; conditions: MTCC 1781, 48 h; how it was run: as §2
[21] = test system: Proteus vulgaris; test: Antimicrobial activity against Proteus vulgaris MTCC 1771 at MIC after 24 hrs by agar diffusion method; how it was run: as §1
[22] = test system: Staphylococcus aureus; test: Antimicrobial activity against Staphylococcus aureus MTCC 96 at MIC after 24 hrs by agar diffusion method; how it was run: as §1
[23] = test system: Bacillus subtilis; test: Antimicrobial activity against Bacillus subtilis MTCC 1789 at MIC after 24 hrs by agar diffusion method; how it was run: as §1
[24] = test system: Staphylococcus aureus; test: Antimicrobial activity against Staphylococcus aureus MTCC 96 after 24 hrs; conditions: MTCC 96, 24 h; how it was run: as §1
[25] = test system: Escherichia coli; test: Antimicrobial activity against Escherichia coli MTCC 1650 after 24 hrs; conditions: MTCC 1650, 24 h; how it was run: as §1

Compound | MIC [1] | inhibition zone (IZ) [2] | MIC [3] | MIC [4] | inhibition zone (IZ) [5] | MIC [6] | MIC [7] | MIC [8] | inhibition zone (IZ) [9] | inhibition zone (IZ) [10] | inhibition zone (IZ) [11] | inhibition zone (IZ) [12] | MIC [13] | inhibition zone (IZ) [14] | MIC [15] | MIC [16] | inhibition zone (IZ) [17] | MIC [18] | MIC [20] | inhibition zone (IZ) [22] | further results
Nc1n[nH]c2nc3scc(-c4cc(Cl)ccc4O)n3c(=O)c12 | 50 µg/mL (≈ 150 µM) | 16 mm | 50 µg/mL (≈ 150 µM) | 50 µg/mL (≈ 150 µM) | 12 mm | 50 µg/mL (≈ 150 µM) | 50 µg/mL (≈ 150 µM) | 250 µg/mL (≈ 749 µM) | 12 mm | 27 mm | inactive | 11 mm | 50 µg/mL (≈ 150 µM) | 25 mm | 250 µg/mL (≈ 749 µM) | 250 µg/mL (≈ 749 µM) | 18 mm | 250 µg/mL (≈ 749 µM) | 250 µg/mL (≈ 749 µM) | 31 mm | inhibition zone (IZ) [19]: 13 mm; inhibition zone (IZ) [21]: 9 mm; inhibition zone (IZ) [23]: 10 mm; MIC [24]: 50 µg/mL (≈ 150 µM); MIC [25]: 50 µg/mL (≈ 150 µM)
Nc1n[nH]c2nc3scc(-c4ccc([N+](=O)[O-])cc4)n3c(=O)c12 | 50 µg/mL (≈ 152 µM) | inactive | 50 µg/mL (≈ 152 µM) | 50 µg/mL (≈ 152 µM) | 21 mm | 50 µg/mL (≈ 152 µM) | 50 µg/mL (≈ 152 µM) | 250 µg/mL (≈ 761 µM) | inactive | 29 mm | 10 mm | 16 mm | 50 µg/mL (≈ 152 µM) | 32 mm | 250 µg/mL (≈ 761 µM) | 250 µg/mL (≈ 761 µM) | 16 mm | 250 µg/mL (≈ 761 µM) | 250 µg/mL (≈ 761 µM) | 31 mm | inhibition zone (IZ) [19]: 13 mm; inhibition zone (IZ) [21]: inactive; inhibition zone (IZ) [23]: inactive; MIC [24]: 50 µg/mL (≈ 152 µM); MIC [25]: 50 µg/mL (≈ 152 µM)
Nc1n[nH]c2nc3scc(-c4ccccc4O)n3c(=O)c12 | 50 µg/mL (≈ 167 µM) | 10 mm | 50 µg/mL (≈ 167 µM) | 50 µg/mL (≈ 167 µM) | 18 mm | 50 µg/mL (≈ 167 µM) | 50 µg/mL (≈ 167 µM) | 250 µg/mL (≈ 835 µM) | inactive | 20 mm | inactive | inactive | 50 µg/mL (≈ 167 µM) | inactive | 250 µg/mL (≈ 835 µM) | 250 µg/mL (≈ 835 µM) | 16 mm | 250 µg/mL (≈ 835 µM) | 250 µg/mL (≈ 835 µM) | 12 mm | inhibition zone (IZ) [19]: inactive; inhibition zone (IZ) [23]: inactive; MIC [24]: 50 µg/mL (≈ 167 µM); MIC [25]: 50 µg/mL (≈ 167 µM)
Nc1n[nH]c2nc3scc(-c4ccc(Cl)cc4)n3c(=O)c12 | 50 µg/mL (≈ 157 µM) | 12 mm | 50 µg/mL (≈ 157 µM) | 50 µg/mL (≈ 157 µM) | 13 mm | 50 µg/mL (≈ 157 µM) | 50 µg/mL (≈ 157 µM) | 250 µg/mL (≈ 787 µM) | inactive | 20 mm | inactive | 23 mm | 50 µg/mL (≈ 157 µM) | 26 mm | 250 µg/mL (≈ 787 µM) | 250 µg/mL (≈ 787 µM) | 21 mm | 250 µg/mL (≈ 787 µM) | 250 µg/mL (≈ 787 µM) | inactive | inhibition zone (IZ) [19]: 15 mm; inhibition zone (IZ) [23]: 10 mm; MIC [24]: 50 µg/mL (≈ 157 µM); MIC [25]: 50 µg/mL (≈ 157 µM)
Nc1n[nH]c2nc3scc(-c4cc(Cl)c(Cl)cc4O)n3c(=O)c12 | 50 µg/mL (≈ 136 µM) | 11 mm | 50 µg/mL (≈ 136 µM) | 50 µg/mL (≈ 136 µM) | 10 mm | 50 µg/mL (≈ 136 µM) | 50 µg/mL (≈ 136 µM) | 250 µg/mL (≈ 679 µM) | inactive | 22 mm | 12 mm | 18 mm | 50 µg/mL (≈ 136 µM) | 23 mm | 250 µg/mL (≈ 679 µM) | 250 µg/mL (≈ 679 µM) | inactive | 250 µg/mL (≈ 679 µM) | 250 µg/mL (≈ 679 µM) | inactive | inhibition zone (IZ) [23]: inactive; MIC [24]: 50 µg/mL (≈ 136 µM); MIC [25]: 50 µg/mL (≈ 136 µM)
